Drawing on ChEMBL document CHEMBL1156205, “Synthesis and antibacterial activity of new 9-O-arylpropenyloxime ketolides” (2010), this text covers MIC and MIC50 for six compounds.

The term MIC denotes the least concentration at which growth counts as inhibited. A high value points to weaker potency. In general, MIC50 refers to the lowest concentration that inhibits either 50% of growth or 50% of the strains tested, depending on the study. The low end stands for higher susceptibility, the high end for lower susceptibility.

Molecules are shown by their SMILES. In brackets after ≈: the same amount, converted by molar mass.

Holding throughout (assay type): functional
Experiment [1] concerns Streptococcus pneumoniae. Nature of the experiment: Antibacterial activity against penicillin intermediate-resistant Streptococcus pneumoniae isolate I1 by agar dilution method. The method in brief: (§1)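 MIC determined by agar dilution on Mueller–Hinton agar against clinically isolated penicillin-intermediate-resistant S. pneumoniae.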
On the technique in general: In agar dilution the substance is mixed into plates at graded concentrations.

The subject of experiment [2] is Staphylococcus aureus. The experiment can be described thus: Antibacterial activity against methicillin-susceptible Staphylococcus aureus ATCC 29213 by agar dilution method. The method, boiled down:
(§2)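 MIC determined by agar dilution on Mueller–Hinton agar against reference strains.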

Experiment [3] relates to Staphylococcus aureus. Nature of the experiment: Antibacterial activity against methicillin-resistant Staphylococcus aureus 1 by agar dilution method. The method in brief: (§3)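 MIC determined by agar dilution on Mueller–Hinton agar against clinical strains of methicillin-resistant S. aureus.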
The subject of experiment [4] is Staphylococcus aureus. Nature of the experiment: Antibacterial activity against methicillin-resistant Staphylococcus aureus 2 by agar dilution method. The method, boiled down:
as §3

The test system of experiment [5] is Staphylococcus aureus. The experiment can be described thus: Antibacterial activity against methicillin-resistant Staphylococcus aureus 3 by agar dilution method. The method, boiled down:
as §3

In experiment [6] the test system is Staphylococcus aureus. Nature of the experiment: Antibacterial activity against methicillin-susceptible Staphylococcus aureus isolate 1 by agar dilution method. The method in brief: (§4)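 MIC determined by agar dilution on Mueller–Hinton agar against clinically isolated methicillin-susceptible S. aureus.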
In experiment [7] the test system is Staphylococcus aureus. Nature of the experiment: Antibacterial activity against methicillin-susceptible Staphylococcus aureus isolate 2 by agar dilution method. The method, boiled down:
as §4

Experiment [8] deals with Staphylococcus aureus. Nature of the experiment: Antibacterial activity against methicillin-susceptible Staphylococcus aureus isolate 3 by agar dilution method. The method in brief:
as §4

In experiment [9] the test system is Streptococcus pneumoniae. Nature of the experiment: Antibacterial activity against Streptococcus pneumoniae ATCC 49619 by agar dilution method. The following applies: ATCC49619. The method in brief: as §2
Experiment [10] has as its system Streptococcus pneumoniae. The experiment can be described thus: Antibacterial activity against penicillin intermediate-resistant Streptococcus pneumoniae isolate I2 by agar dilution method. The method in brief: as §1
Experiment [11] deals with Streptococcus pneumoniae. The experiment can be described thus: Antibacterial activity against penicillin intermediate-resistant Streptococcus pneumoniae isolate I3 by agar dilution method. The method, boiled down:
as §1

The subject of experiment [12] is Streptococcus pneumoniae. Nature of the experiment: Antibacterial activity against penicillin-susceptible Streptococcus pneumoniae isolate S1 by agar dilution method. The method in brief:
(§5)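 MIC measured by agar dilution on Mueller–Hinton agar. Strains were a reference culture and clinically isolated strains. The pneumococcal isolates were penicillin-susceptible clinical isolates.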

Experiment [13] concerns Streptococcus pneumoniae. Nature of the experiment: Antibacterial activity against penicillin-susceptible Streptococcus pneumoniae isolate S2 by agar dilution method. The method, boiled down: as §5
Experiment [14] relates to Streptococcus pyogenes. Nature of the experiment: Antibacterial activity against Streptococcus pyogenes ATCC 8668 by agar dilution method. The method in brief:
as §5

Experiment [15] deals with Streptococcus pyogenes. The experiment can be described thus: Antibacterial activity against Streptococcus pyogenes isolate 1 by agar dilution method. The method in brief:
as §5

Experiment [16] relates to Streptococcus pyogenes. The experiment can be described thus: Antibacterial activity against Streptococcus pyogenes isolate 2 by agar dilution method. The method in brief:
as §5

The subject of experiment [17] is Streptococcus pyogenes. Nature of the experiment: Antibacterial activity against Streptococcus pyogenes isolate 3 by agar dilution method. The method, boiled down:
as §5

For `CC[C@H]1OC(=O)[C@H](C)C(=O)[C@H](C)[C@@H](O[C@@H]2O[C@H](C)C[C@H](N(C)C)[C@H]2O)[C@](C)(OC)C[C@@H](C)/C(=N\OC/C=C/c2ccc(OC)cc2)[C@H](C)[C@@H](O)[C@]1(C)O`, the MIC with Streptococcus pneumoniae [1] was found to be 64 µg/mL (≈ 85.5 µM); against Staphylococcus aureus [2] it was 2 µg/mL (≈ 2.67 µM); in the experiment on Staphylococcus aureus [3], 128 µg/mL (≈ 171 µM); in the experiment on Staphylococcus aureus [4] it was 126 µg/mL (≈ 168 µM); in the experiment on Staphylococcus aureus [5], 2 µg/mL (≈ 2.67 µM); against Staphylococcus aureus [6], 2 µg/mL (≈ 2.67 µM). Further, the MIC amounted to 1 µg/mL (≈ 1.34 µM) against Staphylococcus aureus [7]; 1 µg/mL (≈ 1.34 µM) in the experiment on Staphylococcus aureus [8]; 0.5 µg/mL (≈ 0.668 µM) with Streptococcus pneumoniae [9]; 0.5 µg/mL (≈ 0.668 µM) in the experiment with Streptococcus pneumoniae [10]; 0.5 µg/mL (≈ 0.668 µM) with Streptococcus pneumoniae [11]; 0.25 µg/mL (≈ 0.334 µM) in the experiment with Streptococcus pneumoniae [12]. In addition, the MIC in the experiment on Streptococcus pneumoniae [13] was found to be 0.25 µg/mL (≈ 0.334 µM); in the experiment with Streptococcus pyogenes [14] it was 0.5 µg/mL (≈ 0.668 µM); in the experiment on Streptococcus pyogenes [15], 0.25 µg/mL (≈ 0.334 µM); with Streptococcus pyogenes [16], 0.5 µg/mL (≈ 0.668 µM); against Streptococcus pyogenes [17] it was 0.5 µg/mL (≈ 0.668 µM).
Turning to `CC[C@H]1OC(=O)[C@H](C)C(=O)[C@H](C)[C@@H](O[C@@H]2O[C@H](C)C[C@H](N(C)C)[C@H]2O)[C@](C)(OC)C[C@@H](C)/C(=N\OC/C=C/c2cccs2)[C@H](C)[C@@H](O)[C@]1(C)O`, the minimal inhibitory concentration (MIC) in the experiment with Streptococcus pneumoniae [1] amounted to 32 µg/mL (≈ 44.1 µM); with Staphylococcus aureus [2] it was 0.5 µg/mL (≈ 0.69 µM); in the experiment with Staphylococcus aureus [3], 128 µg/mL (≈ 177 µM); in the experiment with Staphylococcus aureus [4] it was 128 µg/mL (≈ 177 µM); with Staphylococcus aureus [5], 0.25 µg/mL (≈ 0.345 µM); against Staphylococcus aureus [6] it was 0.5 µg/mL (≈ 0.69 µM). In addition, the MIC against Staphylococcus aureus [7] amounted to 0.25 µg/mL (≈ 0.345 µM); in the experiment with Staphylococcus aureus [8] it was 0.25 µg/mL (≈ 0.345 µM); with Streptococcus pneumoniae [9], 0.06 µg/mL (≈ 0.0828 µM); against Streptococcus pneumoniae [10] it was 0.125 µg/mL (≈ 0.172 µM); in the experiment with Streptococcus pneumoniae [11], 0.125 µg/mL (≈ 0.172 µM); in the experiment with Streptococcus pneumoniae [12] it was 0.06 µg/mL (≈ 0.0828 µM). The minimal inhibitory concentration (MIC) with Streptococcus pneumoniae [13], in the experiment with Streptococcus pyogenes [14], in the experiment with Streptococcus pyogenes [15], against Streptococcus pyogenes [16] and against Streptococcus pyogenes [17] was 0.06 µg/mL (≈ 0.0828 µM) each time.
Regarding `CC[C@H]1OC(=O)[C@H](C)C(=O)[C@H](C)[C@@H](O[C@@H]2O[C@H](C)C[C@H](N(C)C)[C@H]2O)[C@](C)(OC)C[C@@H](C)/C(=N\OC/C=C/c2cnc3ccccc3c2)[C@H](C)[C@@H](O)[C@]1(C)O`, the MIC with Streptococcus pneumoniae [1] is 64 µg/mL (≈ 83.1 µM); in the experiment on Staphylococcus aureus [2], 0.25 µg/mL (≈ 0.325 µM); in the experiment with Staphylococcus aureus [3] it was 128 µg/mL (≈ 166 µM); with Staphylococcus aureus [4], 128 µg/mL (≈ 166 µM); against Staphylococcus aureus [5], 0.25 µg/mL (≈ 0.325 µM); against Staphylococcus aureus [6], 0.25 µg/mL (≈ 0.325 µM). Besides, the MIC against Staphylococcus aureus [7] amounted to 0.25 µg/mL (≈ 0.325 µM); in the experiment with Staphylococcus aureus [8], 0.25 µg/mL (≈ 0.325 µM); in the experiment on Streptococcus pneumoniae [9], 0.06 µg/mL (≈ 0.0779 µM); in the experiment with Streptococcus pneumoniae [10], 0.06 µg/mL (≈ 0.0779 µM); against Streptococcus pneumoniae [11] it was 4 µg/mL (≈ 5.19 µM); in the experiment on Streptococcus pneumoniae [12], 0.06 µg/mL (≈ 0.0779 µM). Also, the minimal inhibitory concentration (MIC) in the experiment on Streptococcus pneumoniae [13], with Streptococcus pyogenes [14], in the experiment with Streptococcus pyogenes [15], in the experiment with Streptococcus pyogenes [16] and in the experiment on Streptococcus pyogenes [17] was 0.06 µg/mL (≈ 0.0779 µM) throughout.
Consider `CC[C@H]1OC(=O)[C@H](C)C(=O)[C@H](C)[C@@H](O[C@@H]2O[C@H](C)C[C@H](N(C)C)[C@H]2O)[C@](C)(OC)C[C@@H](C)/C(=N\OC/C=C/c2ccc3[nH]ccc3c2)[C@H](C)[C@@H](O)[C@]1(C)O`, for which the MIC in the experiment with Streptococcus pneumoniae [1] was 32 µg/mL (≈ 42.2 µM); against Staphylococcus aureus [2], 1 µg/mL (≈ 1.32 µM); against Staphylococcus aureus [3] it was 128 µg/mL (≈ 169 µM); against Staphylococcus aureus [4] it was 128 µg/mL (≈ 169 µM); against Staphylococcus aureus [5], 1 µg/mL (≈ 1.32 µM); in the experiment with Staphylococcus aureus [6] it was 1 µg/mL (≈ 1.32 µM). Besides, the MIC against Staphylococcus aureus [7] came out at 1 µg/mL (≈ 1.32 µM); with Staphylococcus aureus [8], 1 µg/mL (≈ 1.32 µM); against Streptococcus pneumoniae [9], 0.25 µg/mL (≈ 0.33 µM); against Streptococcus pneumoniae [10], 0.25 µg/mL (≈ 0.33 µM); against Streptococcus pneumoniae [11] it was 0.25 µg/mL (≈ 0.33 µM); with Streptococcus pneumoniae [12] it was 0.06 µg/mL (≈ 0.0792 µM). For the same compound, the MIC was determined as 0.06 µg/mL (≈ 0.0792 µM) with Streptococcus pneumoniae [13]; 0.25 µg/mL (≈ 0.33 µM) with Streptococcus pyogenes [14]; 0.06 µg/mL (≈ 0.0792 µM) in the experiment with Streptococcus pyogenes [15]; 0.25 µg/mL (≈ 0.33 µM) in the experiment on Streptococcus pyogenes [16]; 0.25 µg/mL (≈ 0.33 µM) against Streptococcus pyogenes [17].
Regarding `CC[C@H]1OC(=O)[C@H](C)C(=O)[C@H](C)[C@@H](O[C@@H]2O[C@H](C)C[C@H](N(C)C)[C@H]2O)[C@](C)(OC)C[C@@H](C)/C(=N\OC/C=C/c2ccc3c(c2)CCC3=O)[C@H](C)[C@@H](O)[C@]1(C)O`, the MIC in the experiment with Streptococcus pneumoniae [1] stood at 64 µg/mL (≈ 82.8 µM); with Staphylococcus aureus [2], 1 µg/mL (≈ 1.29 µM); against Staphylococcus aureus [3], 128 µg/mL (≈ 166 µM); in the experiment with Staphylococcus aureus [4] it was 128 µg/mL (≈ 166 µM); in the experiment with Staphylococcus aureus [5], 1 µg/mL (≈ 1.29 µM); in the experiment on Staphylococcus aureus [6] it was 1 µg/mL (≈ 1.29 µM). Further, the MIC was 1 µg/mL (≈ 1.29 µM) against Staphylococcus aureus [7]; 1 µg/mL (≈ 1.29 µM) against Staphylococcus aureus [8]; 0.25 µg/mL (≈ 0.323 µM) in the experiment on Streptococcus pneumoniae [9]; 0.25 µg/mL (≈ 0.323 µM) in the experiment with Streptococcus pneumoniae [10]; 8 µg/mL (≈ 10.3 µM) against Streptococcus pneumoniae [11]; 0.06 µg/mL (≈ 0.0776 µM) against Streptococcus pneumoniae [12]. Also, the MIC came out at 0.06 µg/mL (≈ 0.0776 µM) against Streptococcus pneumoniae [13]; 0.25 µg/mL (≈ 0.323 µM) against Streptococcus pyogenes [14]; 0.06 µg/mL (≈ 0.0776 µM) with Streptococcus pyogenes [15]; 0.25 µg/mL (≈ 0.323 µM) in the experiment with Streptococcus pyogenes [16]; 0.25 µg/mL (≈ 0.323 µM) against Streptococcus pyogenes [17].
As to `CC[C@H]1OC(=O)[C@H](C)[C@@H](O[C@H]2C[C@@](C)(OC)[C@@H](O)[C@H](C)O2)[C@H](C)[C@@H](O[C@@H]2O[C@H](C)C[C@H](N(C)C)[C@H]2O)[C@](C)(O)C[C@@H](C)C(=O)[C@H](C)[C@@H](O)[C@]1(C)O` [ERYTHROMYCIN], the MIC50 against Streptococcus pneumoniae [1], with Streptococcus pneumoniae [10] and with Streptococcus pneumoniae [11] was > 128 µM each time.
